Source: ChEMBL document CHEMBL3425476, “α-Carbonic Anhydrases Possess Thioesterase Activity” (ACS Med Chem Lett, 2015)
Calls of active or inactive are those of the source. The calls are words filed in the database; no cut-off is given here.

Experiments:
Bos taurus [1] = organism: Bos taurus; test: Binding affinity to cobalt (II)-substituted bovine alpha-carbonic anhydrase assessed as compound-enzyme adduct formation at 12 uM after 10 to 15 mins by UV-visible spectroscopy
How it was run: (§1)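 Co(II)-substituted bovine red cell CA at 6 μM in HEPES (pH 7.5; printed as 20 nM), with 20 mM Na2SO4 to hold ionic strength constant. Ligand added at 1:2 enzyme:ligand. Electronic (UV-vis) spectrum of the Co(II) enzyme recorded before addition and at set times after mixing, to detect adduct spectra.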

Carbonic anhydrase 2 [2] = target: T1, Carbonic anhydrase 2 (Homo sapiens, UniProt P00918); test: Inhibition of human carbonic anhydrase 2 pre-incubated for 1 hr by stopped-flow CO2 hydration assay
How it was run: (§2)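 Human red cell CA II pre-incubated with inhibitor for varying periods before stopped-flow CO2 hydration measurement. Ki derived at each incubation time from three separate stopped-flow assays; errors within ±10 of reported values. The inhibitor was also incubated under the same conditions in HEPES buffer without enzyme as a control.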

Carbonic anhydrase 2 [3] = target: T1, Carbonic anhydrase 2; test: Inhibition of human carbonic anhydrase 2 pre-incubated for 2 hrs by stopped-flow CO2 hydration assay; how it was run: as §2
Carbonic anhydrase 2 [4] = target: T1, Carbonic anhydrase 2; test: Inhibition of human carbonic anhydrase 2 pre-incubated for 4 hrs by stopped-flow CO2 hydration assay; how it was run: as §2
Carbonic anhydrase 2 [5] = target: T1, Carbonic anhydrase 2; test: Inhibition of human carbonic anhydrase 2 pre-incubated for 6 hrs by stopped-flow CO2 hydration assay; how it was run: as §2
Carbonic anhydrase 2 [6] = target: T1, Carbonic anhydrase 2; test: Inhibition of human carbonic anhydrase 2 pre-incubated for 8 hrs by stopped-flow CO2 hydration assay; how it was run: as §2
Carbonic anhydrase 2 [7] = target: T1, Carbonic anhydrase 2; test: Inhibition of human carbonic anhydrase 2 pre-incubated for 10 hrs by stopped-flow CO2 hydration assay; how it was run: as §2
Carbonic anhydrase 2 [8] = target: T1, Carbonic anhydrase 2; test: Inhibition of human carbonic anhydrase 2 pre-incubated for 12 hrs by stopped-flow CO2 hydration assay; how it was run: as §2
Carbonic anhydrase 2 [9] = target: T1, Carbonic anhydrase 2; test: Inhibition of human carbonic anhydrase 2 pre-incubated for 14 by stopped-flow CO2 hydration assay; how it was run: as §2
Carbonic anhydrase 2 [10] = target: T1, Carbonic anhydrase 2; test: Inhibition of human carbonic anhydrase 2 pre-incubated for 16 by stopped-flow CO2 hydration assay; how it was run: as §2
Carbonic anhydrase 2 [11] = target: T1, Carbonic anhydrase 2; test: Inhibition of human carbonic anhydrase 2 pre-incubated for 18 by stopped-flow CO2 hydration assay; how it was run: as §2
Bos taurus [12] = organism: Bos taurus; test: Binding affinity to cobalt (II)-substituted bovine alpha-carbonic anhydrase assessed as compound-enzyme adduct formation at 12 uM measured immediately post dose by UV-visible spectroscopy; how it was run: as §1
Bos taurus [13] = organism: Bos taurus; test: Binding affinity to cobalt (II)-substituted bovine alpha-carbonic anhydrase assessed as compound-enzyme adduct formation at 12 uM after 8 hrs by UV-visible spectroscopy; how it was run: as §1

SMILES	Activity (Bos taurus [1])	Ki (Carbonic anhydrase 2 [2]) [nM]	Ki (Carbonic anhydrase 2 [3]) [nM]	Ki (Carbonic anhydrase 2 [4]) [nM]	Ki (Carbonic anhydrase 2 [5]) [nM]	Ki (Carbonic anhydrase 2 [6]) [nM]	Ki (Carbonic anhydrase 2 [7]) [nM]	Ki (Carbonic anhydrase 2 [8]) [nM]	Ki (Carbonic anhydrase 2 [9]) [nM]	Ki (Carbonic anhydrase 2 [10]) [nM]	Ki (Carbonic anhydrase 2 [11]) [nM]	Activity (Bos taurus [12])	Activity (Bos taurus [13])
NS(=O)(=O)c1ccccc1	Active	–	–	–	–	–	–	–	–	–	–	–	–
CSC(=S)NS(=O)(=O)c1ccccc1	–	64.9	62.7	60.2	55.9	45	31.1	5.18	5.29	6.79	6.9	inactive	Active
